Bioassay records from PubChem.
Rows were chosen to be rich in hits. Some 1.7% of all compounds tested hit in one or more screens of this group.
SUMO1-SIM PPI: alters human SUMO1 binding to SIM partners; P63165; SUMO1 binding to a labelled peptide, TR-FRET, 1 h; inhibition, % at 20 µM; 360,000 compounds, 0.33% hits; in the data active means inhibition above about 37%
Target sequence (P63165 whole entry, looked up): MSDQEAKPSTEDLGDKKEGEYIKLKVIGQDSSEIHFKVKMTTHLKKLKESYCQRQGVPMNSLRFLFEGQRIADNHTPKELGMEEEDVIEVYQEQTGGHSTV
STEP block: blocks human striatal-enriched tyrosine phosphatase. recombinant STEP, OMFP fluorogenic substrate, fluorescence. inhibition, % at 20 µM. P54829. 360,000 compounds, 0.25% hits;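 active means inhibition at 20 µM, scaled per plate between control wells, above about 37%, limit read from the data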;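 further: 0% = DMSO with enzyme and substrate and 100% = substrate only without enzyme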
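Assay system: isolated STEP enzyme / Timing: 20 min at room temperature, dark / Doses: 20 µM, 1% DMSO / Technique: fluorescence intensity, excitation 480 nm, emission 540 nm / Reagent: fluorogenic phosphatase substrate OMFP at 25 µM final / Measure: percent inhibition scaled to no-enzyme and uninhibited-enzyme controls, plate-pattern corrected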
DNMT1 block: blocks human DNA methyltransferase DNMT1. P26358. DNMT1 molecular beacon, Hinp1I cleavage, fluorescence. inhibition (reported as % activation of signal), % at 10 µM. 360,000 compounds, 0.83% hits; in the data active means inhibition above about 50%
Scp1 inh: inhibitors of human Scp-1 phosphatase. 340,000 compounds, 0.88% hits. Q9GZU7. inhibition, % at 20 µM. Recombinant Scp1, phosphopeptide, malachite green phosphate absorbance;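 active means inhibition above about 50% at 20 µM, limit read from the data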;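 further: plate controls were DMSO wells with enzyme for no effect and wells lacking enzyme for full effect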
Target sequence (Q9GZU7 76-261 limits assumed): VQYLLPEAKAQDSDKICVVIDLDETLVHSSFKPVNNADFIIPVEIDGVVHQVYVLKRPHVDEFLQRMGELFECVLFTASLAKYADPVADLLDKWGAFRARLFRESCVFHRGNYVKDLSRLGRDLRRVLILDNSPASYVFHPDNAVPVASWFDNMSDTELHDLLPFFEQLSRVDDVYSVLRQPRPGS
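Test system: SCP-1 phosphatase catalytic domain, residues 76-261; measured by: colorimetric phosphate reagent with accelerator and stabiliser, absorbance at 630 nm; timing: enzyme reaction 45 min at room temperature, colour 5 min, stabilisation 30 min; also added: Phosphorylated 17-residue peptide substrate; compound dosing: one concentration, 20 µM, with 1.0% DMSO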
LMPTP inh: blocks human LMPTP phosphatase; recombinant LMPTP-A, OMFP fluorogenic substrate, fluorescence intensity; inhibition, % at 20 µM; 360,000 compounds, 0.22% hits; AID 651560;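 active means compounds that cut the enzyme signal by at least half of the control window in the single-dose screen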;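 further: plate controls were DMSO wells with enzyme plus substrate for no effect and substrate without enzyme for full effect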
Target sequence (P24666 whole entry, looked up): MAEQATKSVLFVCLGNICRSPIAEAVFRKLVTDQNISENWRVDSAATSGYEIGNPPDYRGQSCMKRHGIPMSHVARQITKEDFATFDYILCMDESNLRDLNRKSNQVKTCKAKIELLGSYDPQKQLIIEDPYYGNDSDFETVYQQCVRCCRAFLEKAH
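material = LMPTP-A | quantity = 0.625 nM enzyme | reagent = OMFP substrate, 400 µM final | buffer or medium = Bis-Tris pH 6.0, DTT, detergent | detection = endpoint fluorescence intensity from OMFP dephosphorylation | dosing = single 20 µM dose | read-out basis = % inhibition relative to no-enzyme and uninhibited control wells | control set = no-enzyme and uninhibited controls | timing = 50 min at room temperature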
Scp-1 conf: confirmation of human Scp-1 phosphatase inhibitors; AID 540281; 2,500 compounds, 61% hits; inhibition, % at 20 µM; shares compounds with Scp1 inh; recombinant SCP-1 catalytic domain, phosphate release, malachite green absorbance;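 further: plate controls were DMSO with enzyme for no effect and buffer wells lacking enzyme for full effect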
MG interference: counter-screen for Scp-1 inhibitors: colorimetric interference; shares compounds with Scp1 inh; Colorimetric interference counterscreen, malachite green absorbance 630 nm; apparent inhibition (interference), % at 20 µM; 2,500 tested, under 10 active;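 further: compounds added after enzyme reaction finished so only phosphate colour detection is probed; plate controls were DMSO wells with completed Scp-1 reaction for no effect and substrate wells lacking enzyme for full effect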
Scp-1 Tm shift: binds human Scp-1, shifting its melting temperature; shares compounds with Scp1 inh; Recombinant SCP1, Sypro Orange thermal shift Tm; thermal shift relative to vanadate control, % at 40 µM; 1,500 compounds, 25% hits;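 active means substances whose mean melting-temperature shift, as a percentage of the reference inhibitor's shift, reaches about 5.3%, limit read from the data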;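 further: 0% = Tm of DMSO wells and 100% = Tm with sodium orthovanadate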
Starred values were filed as active, the others as inactive; x = no result given.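 How the source made its calls, unless noted: active means inhibition of at least 30% at 20 µM; inactive means the rest.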

SMILES	SUMO1-SIM PPI	STEP block	DNMT1 block	Scp1 inh	LMPTP inh	Scp-1 conf	MG interference	others
COc1ccc(NC(=O)CN(c2ccccc2)S(=O)(=O)N(C)C)cc1OC	3	0	13	76*	9	69*	-2	Scp-1 Tm shift=-4
Cc1cccc(C(=O)Oc2ccc(/C=N/NC(=O)Cc3ccc([N+](=O)[O-])cc3)cc2)c1	0	-1	14	52*	0	36*	-17	Scp-1 Tm shift=4
O=C(Nc1ccc2c(c1)OCO2)C1CC(c2cccc(Br)c2)=NO1 (configuration not stated)	6	-3	1	-2	3	x	x
Nc1c(C(=O)NCCc2ccccc2)nnn1Cc1ccc(Br)cc1F	0	-1	-3	-5	0	x	x
COc1ccc2c(COC(=O)CCS(=O)(=O)c3ccc(C)cc3)cc(=O)oc2c1	-38	2	-1	4	0	x	x
CCC1(c2ccccc2)NC(=O)N(CC(=O)N(C)CC(=O)Nc2c(C)cccc2C)C1=O (configuration not stated)	-8	0	0	2	-1	-5	-3
Cc1ccc2c(c1)NC(=O)C(CC(=O)Nc1ccc(CN3CCC(C)CC3)cc1)O2 (configuration not stated)	-2	-4	-2	52*	1	-13	-7
CSCCC(NC(=O)c1cccc([N+](=O)[O-])c1)c1nc2ccccc2[nH]1 (configuration not stated)	-28	0	-6	-9	0	x	x
Cc1ccc(Cl)cc1N1CCN(c2cccc[n+]2C)CC1	1	-2	9	99*	0	-4	-8
O=C(CCC1CC(=O)Nc2ccccc21)NCc1ccc(F)cc1 (configuration not stated)	1	-2	-10	-8	-3	-8	-7
CCCc1n(CC(O)COCC2CC=CCC2)c2ccccc2[n+]1C (configuration not stated)	-3	-1	-3	67*	-1	10	-6
CS(=O)(=O)Nc1ccc2c(c1)[C@@H]1C[C@@H](CC(=O)NCc3cccnc3)O[C@H](CO)[C@@H]1O2	-3	-1	3	x	-2	x	x
Cc1ccccc1OCC(=O)Nc1ccc(N2CCOCC2)cc1N1CCOCC1	2	2	-6	-5	0	x	x
O=[N+]([O-])c1ccc(Nc2ccccc2)c2nonc12	-90	8	-10	-11	16	x	x
COc1ccc(C(=O)NCc2nnc(SCC(=O)Nc3ccccc3F)o2)cc1	-1	-1	3	52*	-1	-24	-19
CCCCN(C(=O)c1nn(C)c(=O)c2ccccc12)c1c(N)n(CC(C)C)c(=O)[nH]c1=O	-4	-2	3	-2	-1	x	x
C[C@@H]1CN([C@H](C)CO)C(=O)CCCn2cc(nn2)CO[C@H]1CN(C)C(=O)c1cc(-c2ccccc2)on1	7	0	5	x	-2	x	x
COc1ccc(CNC(=O)C(OC(=O)c2ccco2)c2ccccc2F)cc1 (configuration not stated)	1	0	-1	57*	-1	-17	-13
COCCNC(=O)CN(c1ccc(F)cc1)S(=O)(=O)c1ccc2c(c1)OCCO2	2	-1	-1	-1	0	x	x
